Measurements taken from article PMC7797077 (Nucleic Acids Research, 2020).
Where no end group is shown, it is not given here. The star is where a group is joined. Bz = O=C(c1ccccc1)*

What was measured:
[1] = test system: histone Kbz and Kac in mouse intestinal epithelial cells; assay: NaBz water feeding in mice, western blot of histone Kbz and Kac; type: in vivo, C57BL/6N mice; details: ten days of NaBz water feeding at 10, 20 and 50 mM
How it was run: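 SPF-housed mice drank NaBz water for 10 days. Intestinal tissue was shaken at 200 rpm, 37°C, 20 min in HBSS (no Ca²⁺/Mg²⁺) with 10 mM HEPES, 5 mM EDTA, 1 mM DTT and 3% FBS. Released epithelial cells were pelleted at 1500 rpm, 4°C. Total histones were kit-extracted and BCA-quantified, then run on SDS-PAGE and PVDF. Primary antibodies overnight at 4°C; HRP secondary 1:5,000; ECL. Histone H4 served as loading control; duplicate mice.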

[2] = test system: histone Kbz in HEK 293T, HeLa, HCT116 and HepG2 cells; assay: Western blot of core histone Kbz levels after NaBz treatment; type: cell-based, human; details: 24-h treatment with NaBz at various concentrations
[3] = test system: nuclear Kbz in HEK 293T and HCT116 cells; assay: Immunofluorescence staining of Kbz after NaBz treatment; type: cell-based, human; details: 10 mM NaBz, 24 h
How it was run: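 Cells were fixed in 4% formaldehyde for 20 min at RT, permeabilized on ice with 0.5% Triton X-100 for 10 min, and blocked in 3% BSA for 1 h. Anti-pan Kbz (1:500) was applied overnight at 4°C, then Alexa Fluor 594 anti-mouse (1:1000) for 1 h. Mounted with DAPI; confocal imaging.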

[4] = molecular target: AF9 YEATS domain (2-138) (human) (UniProt P42568); assay: ITC
[5] = molecular target: YEATS2 YEATS domain (201-332) S230F (human) (UniProt Q9ULM3); assay: ITC
Chain of YEATS2 YEATS domain (201-332) S230F (human) (Q9ULM3 201-332 S230F): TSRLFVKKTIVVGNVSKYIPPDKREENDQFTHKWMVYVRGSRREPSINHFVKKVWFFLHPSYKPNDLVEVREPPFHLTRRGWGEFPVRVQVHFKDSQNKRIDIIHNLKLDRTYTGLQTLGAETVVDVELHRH

[6] = molecular target: YEATS2 YEATS domain (201-332) (human) (UniProt Q9ULM3); assay: ITC
Chain of YEATS2 YEATS domain (201-332) (human) (Q9ULM3 201-332): as the sequence (Q9ULM3 201-332 S230F) above, with F30S counted along it

[7] = molecular target: T1, AF9 YEATS domain (2-138) F28S (human, UniProt P42568 2-138, F28S); assay: ITC
T1 sequence (looked up): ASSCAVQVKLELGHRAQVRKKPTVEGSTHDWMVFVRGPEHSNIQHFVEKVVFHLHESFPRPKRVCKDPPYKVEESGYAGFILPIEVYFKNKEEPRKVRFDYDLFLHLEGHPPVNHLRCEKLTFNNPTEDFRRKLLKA

O=C([O-])c1ccccc1.[Na+] [NaBz, Sodium benzoate]
pan Kac level of histone in mouse intestinal epithelial cells [1]: not stimulated
histone Kbz signal in mouse intestinal epithelial cells ([1]; two mice per concentration): clearly boosted
signals of histone Kbz (pan Kbz western blot) [2]: upregulated in a dose-dependent manner
nuclear Kbz signals (immunofluorescence) [3]: lightened up

histone H3_(2-16)K9bz peptide (from UniProt P68431 3-17)
Kd [4]: 5.97 µM

histone H3_(15-39)K27bz peptide (from UniProt P68431 16-40)
dH [5]: -6.8 kcal/mol
Kd [6]: 21.6 µM

RTKQTARK(Bz)STGGKAP (peptide, UniProt P68431 3-17, looked up) [histone H3_(2-16)K9bz peptide]
fold binding enhancement over WT AF9 YEATS [7]: ~1.6 fold
